Assay results published in ChEMBL document CHEMBL1125707, “Dexamethasone 21-(beta-isothiocyanatoethyl) thioether: a new affinity label for glucocorticoid receptors” (J Med Chem, 1991).

Experiments:
[1] = molecular target: T1, Glucocorticoid receptor (Rattus norvegicus) (UniProt P06536); experiment: Relative affinity [Ka compound/Ka Dex] for glucocorticoid receptors in cell-free competition assay
T1 sequence (whole entry): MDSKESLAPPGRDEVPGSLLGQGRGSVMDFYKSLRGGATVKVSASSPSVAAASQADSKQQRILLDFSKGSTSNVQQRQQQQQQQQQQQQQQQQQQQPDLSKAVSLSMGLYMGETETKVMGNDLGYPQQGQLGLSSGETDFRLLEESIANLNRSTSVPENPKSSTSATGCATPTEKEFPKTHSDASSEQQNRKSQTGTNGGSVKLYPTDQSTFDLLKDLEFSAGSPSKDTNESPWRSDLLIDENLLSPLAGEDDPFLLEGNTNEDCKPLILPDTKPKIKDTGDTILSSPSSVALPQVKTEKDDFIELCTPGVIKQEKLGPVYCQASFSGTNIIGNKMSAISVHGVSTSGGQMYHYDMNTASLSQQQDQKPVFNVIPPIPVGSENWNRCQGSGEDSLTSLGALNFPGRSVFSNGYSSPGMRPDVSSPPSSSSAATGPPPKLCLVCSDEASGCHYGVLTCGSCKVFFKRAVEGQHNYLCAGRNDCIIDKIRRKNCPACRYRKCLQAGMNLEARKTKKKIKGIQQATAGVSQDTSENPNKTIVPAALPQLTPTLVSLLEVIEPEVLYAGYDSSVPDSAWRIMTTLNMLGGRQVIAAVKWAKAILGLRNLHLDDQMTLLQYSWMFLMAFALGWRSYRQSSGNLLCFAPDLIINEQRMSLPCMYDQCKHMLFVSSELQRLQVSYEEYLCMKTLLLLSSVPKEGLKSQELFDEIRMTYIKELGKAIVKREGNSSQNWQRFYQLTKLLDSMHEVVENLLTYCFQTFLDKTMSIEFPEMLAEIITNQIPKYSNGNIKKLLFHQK
Method in brief: (§1)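 Competition with [3H]Dex for glucocorticoid receptors, in HTC cell cytosol (0 °C) or in intact HTC cells (30 min, 37 °C). Relative affinity is the ratio of Dex to steroid concentrations giving 50% inhibition of [3H]Dex binding, corrected by the Rodbard method for partial receptor occupancy by uncompeted [3H]Dex. Averages of 2–4 experiments.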

[2] = molecular target: T1, Glucocorticoid receptor (Rattus norvegicus); experiment: Relative affinity [Ka compound/Ka Dex] for glucocorticoid receptors in whole-cell competition assay; method in brief: as §1
[3] = molecular target: Glucocorticoid receptor (Rattus norvegicus) (UniProt P06536); conditions: filed as partial agonist
[4] = molecular target: T1, Glucocorticoid receptor (Rattus norvegicus); experiment: Dex-NCS incubation on the subsequent inhibition of exchange binding with [3H]dexamethasone measured at pH 7.6 at 1h.; conditions: concentration not given here
Method in brief: (§2)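 Crude HTC cytosol receptors in TAPS buffer were preincubated 3 h at 0 °C with Dex-NCS (290 or 580 nM) or cortisol (60 or 120 nM). Activated charcoal then removed free steroid and inactivated steroid-free receptors. Cytosol was adjusted to 1.9×10^-8 M [3H]Dex ± 575-fold unlabeled Dex and incubated for the stated times at 0 °C, final pH 8.8 or 7.6. Bound steroid was charcoal-separated; specific = total − nonspecific. Cortisol preincubation defined exchangeable binding. Run in duplicate; mean (SD, n).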

[5] = molecular target: T1, Glucocorticoid receptor (Rattus norvegicus); experiment: Dex-NCS incubation on the subsequent inhibition of exchange binding with [3H]Dexamethasone measured at pH 7.6 at 20h.; conditions: concentration not given here; method in brief: as §2
[6] = molecular target: T1, Glucocorticoid receptor (Rattus norvegicus); experiment: Dex-NCS incubation on the subsequent inhibition of exchange binding with [3H]dexamethasone measured at pH 7.6 at 3h.; conditions: concentration not given here; method in brief: as §2
[7] = molecular target: T1, Glucocorticoid receptor (Rattus norvegicus); experiment: Dex-NCS incubation on the subsequent inhibition of exchange binding with [3H]dexamethasone measured at pH 7.6 at 5h.; conditions: concentration not given here; method in brief: as §2
[8] = molecular target: T1, Glucocorticoid receptor (Rattus norvegicus); experiment: Dex-NCS incubation on the subsequent inhibition of exchange binding with [3H]dexamethasone measured at pH 8.8 at 1h.; conditions: concentration not given here; method in brief: as §2
[9] = molecular target: T1, Glucocorticoid receptor (Rattus norvegicus); experiment: Dex-NCS incubation on the subsequent inhibition of exchange binding with [3H]dexamethasone measured at pH 8.8 at 3h.; conditions: concentration not given here; method in brief: as §2
[10] = molecular target: T1, Glucocorticoid receptor (Rattus norvegicus); experiment: Dex-NCS incubation on the subsequent inhibition of exchange binding with [3H]dexamethasone measured at pH 8.8 at 5h.; conditions: concentration not given here; method in brief: as §2

Relative affinity [1]	Relative affinity [2]	Agonist [3]	inhibition [4]	inhibition [5]	inhibition [6]	inhibition [7]	inhibition [8]	inhibition [9]	inhibition [10]	Structure (SMILES)
0.079	0.0087									C[C@@H]1CC2C3CCC4=CC(=O)C=C[C@]4(C)[C@@]3(F)[C@@H](O)C[C@]2(C)[C@@]1(O)C(=O)COC(=O)c1c(C(F)(F)F)cccc1C(F)(F)F (some centres not stated)
0.021	0.063	Partial agonist								C[C@@H]1CC2C3CCC4=CC(=O)C=C[C@]4(C)[C@@]3(F)[C@@H](O)C[C@]2(C)[C@@]1(O)C(=O)CBr (some centres not stated)
			63.2%	45.7%	60.5%	56.6%	43.8%	37%	34.1%	C[C@@H]1CC2C3CCC4=CC(=O)C=C[C@]4(C)[C@@]3(F)[C@@H](O)C[C@]2(C)[C@@]1(O)C(=O)CSCCN=C=S (some centres not stated)
